# From PubChem BioAssay
# Only a selection was taken, and hits are over-represented in it overall.
# CHOP inhibitor: blocks CHOP induction under ER stress; CHO-K1 CHOP-promoter luciferase, tunicamycin-induced, 15-18 h; inhibition, % at 10 µM; 220,000 compounds, 3.8% hits; AID 2732;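 active means compounds that reduced the stress-induced luciferase reporter signal by more than about 70% of percent inhibition, limit read from the data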;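 further: 0% = tunicamycin plus vehicle and 100% = wells without tunicamycin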
# TLR9-MyD88 block: TLR9-MyD88 interaction inhibition. CHO BLA complementation TLR9-MyD88, CCF4 FRET ratio. inhibition, % at 4.98 µM. 340,000 compounds, 0.21% hits;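 active means inhibition above the mean over all tested compounds plus 3 SD, cut at about 21% in these data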;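 further: 0% = DMSO only wells and 100% = clavulanate BLA inhibitor control wells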
# UPR CHOP act: apoptotic UPR (CHOP) activation. CHO-CHOP luciferase reporter, luminescence; percent of tunicamycin response over DMSO baseline. activation, % at 10 µM. 330,000 compounds, 0.34% hits. AID 449763;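 active means at 10 µM dose, activation of 40% or more, normalized to positive control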;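 further: 100% = tunicamycin at 10 µg/mL and 0% = DMSO alone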
#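 assay system = CHO CHOP reporter cells | amount = 500 CHO-CHOP cells per well | buffer or medium = F12 with 10% FBS | incubation = 16-18 h cell attachment, then 6 h compound exposure, 37 °C | detection = luminescence read with Steady-Glo | read-out = percent activation relative to tunicamycin control | controls = tunicamycin high control, DMSO low control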
# XBP1 UPR activ: adaptive UPR (XBP1) activation; activation, % at 20 µM; 330,000 compounds, 0.33% hits; CHO-XBP1 luciferase reporter, IRE1-XBP1 UPR activation, luminescence; percent of tunicamycin response, DMSO as zero;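 active means versus positive control, 20 µM dose yields 30% or more activation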;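 further: 100% = tunicamycin at 10 µg/mL and 0% = DMSO only wells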
#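 Signal: luciferase luminescence; Assay system: CHO-XBP1 luciferase reporter cells; Amount: one thousand reporter cells per well; Dosing: 20 µM single concentration, DMSO 1%; Benchmarks: high control tunicamycin 10 µg/mL final, low control DMSO vehicle only; Schedule: 6 h compound exposure at 37 °C, 5% CO2; Evaluation: percent activation relative to tunicamycin reference.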
# TLR4 MyD88 comp: blocks binding of human TLR4 to MyD88; AID 861; 200,000 compounds, 0.18% hits; HeLa CL3-4 TLR4/MyD88 BLA complementation, FRET ratio; inhibition, % at 8.4 µM; in the data active means inhibition above about 25%;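 further: 0% = vehicle and 100% = reference inhibitor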
# NOD2 RIPK2 PPI: inhibitors of human NOD2-RIPK2 interaction | 360,000 compounds, 0.38% hits | CHO BLA complementation NOD2-RIPK2, CCF4 ratio | inhibition, % at 4.98 µM; in the data active means inhibition above about 21%;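 further: 0% = vehicle only and 100% = reference blocker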
# UPR XBP1 confirm: adaptive UPR (XBP1) activation, confirmed. 1,000 compounds, 63% hits. AID 485299. shares compounds with XBP1 UPR activ. activation, % at 20 µM. CHO-XBP1 IRE1-XBP1 luciferase reporter, luminescence;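 active means reporter signal at least 30% of the positive control's activation in two or more of four replicate wells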;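 further: plate controls were DMSO negative control for no effect and tunicamycin 10 µg/mL positive control for full effect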
# * = called active by the depositor; x = no result given.
SMILES,CHOP inhibitor,TLR9-MyD88 block,UPR CHOP act,XBP1 UPR activ,TLR4 MyD88 comp,NOD2 RIPK2 PPI,UPR XBP1 confirm
CCCCCOCC(O)CCC(=O)NN (configuration not stated),8,-3,-2,34*,-4,-10,-3
O=C(NC1CCCCC1)C(c1ccc(C(F)(F)F)cc1)n1c(=O)c(-c2ccco2)nc2ccccc21 (configuration not stated),x,x,x,x,x,-14,x
COc1cc(CN2CCCCC2)ccc1OCc1ccccc1,x,-2,4,37*,x,0,1
CCCCCCCCCCOC(=O)Cn1c(COc2ccccc2C)[n+](C)c2ccccc21,x,14,20,60*,x,22*,72*
CCOC(=O)c1sc2nc(-c3ccco3)c3c(c2c1N)CC(C)(C)OC3,x,6,2,-1,x,4,x
COC(=O)c1c(NC(=S)NN2CCN(C)CC2)sc2c1CCC(C)C2 (configuration not stated),64,-9,10,34*,-13,2,20
CCCc1nc(-c2cc3ccc(C)cc3[nH]c2=O)no1,-6,-2,1,3,2,10,x
COc1cccc(/C=N/NC(=O)CSc2cccc3cccnc23)c1,4,6,27,32*,x,-4,22
O=C(CN1CCCCC1)Nc1c2c(nc3ccccc13)N(c1ccccc1)CC2,86*,10,3,56*,0,3,29
O=c1ccc2c(OCCCCc3ccccc3)c3ccoc3cc2o1,-13,x,x,x,x,x,x
Nc1[nH]c(C(=O)c2ccccc2)c(-c2ccc(Cl)cc2)c1C(=O)NCc1ccco1,x,x,x,x,x,-15,x
O=C(O)Cc1cn(Cc2cccc(Cl)c2)c2ccccc12,4,-9,-1,2,1,4,x
CN(C)CCNc1ncnc2c1ncn2[C@H]1CN(CCc2ccccc2)C[C@@H](CO)O1,x,x,x,x,x,-3,x
COc1ccc(Cc2c(C3CCCCC3)nc3c(C)cc(Br)cn23)c(C)c1,x,x,x,x,x,7,x
COc1cc(OC)cc(C(=O)Nc2ccc3nc4n(c(=O)c3c2)CCCCC4)c1,x,-7,6,32*,x,-3,36*
COc1ccc(N(C)S(=O)(=O)c2cccc(C(=O)N3CCN(c4cccc(C)c4C)CC3)c2)cc1,x,-3,x,x,x,-4,x
O=C(NC1CCCC1)C1c2ccccc2OCC(=O)N1Cc1ccco1 (configuration not stated),x,x,x,x,x,-7,x
Cc1cc(C(=O)CSc2nnc(-c3ccccc3)n2-c2ccccc2)c(C)n1-c1ncn[nH]1,-9,6,2,0,-12,5,x
COC(=O)c1sc(-c2ccccc2)cc1NC(=O)c1ccc(F)cc1,48,-5,14,61*,-6,-1,22
O=C(Nc1cccnc1)/C(N=Nc1ccc(Cl)c(C(F)(F)F)c1)=C(\O)c1ccccc1,9,-1,13,49*,7,-24,27
CCOC(=O)/C(C#N)=C\c1ccc(OCC(=O)Nc2ccc(C)cc2C)c(OC)c1,53,-4,11,37*,6,-8,2
COc1ccc(NC(=O)CSc2nc3ccccc3c3nc4ccccc4n23)cc1,29,-10,x,x,-5,3,x
CC(C)NC(=O)OC1CC2CC1[C@H]1CCCCN1C2=O (some centres not stated),x,x,x,x,x,3,x
Cc1ccc(-c2nc3ccccc3nc2-c2ccccc2)cc1,x,-2,3,-3,x,-1,x
Cc1ccccc1OCc1nc(-c2ccc(NC(=O)c3ccc4c(c3)OCO4)cc2)no1,74*,1,35,69*,6,-3,44*
SMILES,CHOP inhibitor,TLR9-MyD88 block,UPR CHOP act,XBP1 UPR activ,TLR4 MyD88 comp,NOD2 RIPK2 PPI,UPR XBP1 confirm
CCN(CC)S(=O)(=O)c1cccc(C(=O)NCCc2ccccc2)c1,x,-8,3,2,3,-10,x
COC(=O)c1cc2c(n1S(=O)(=O)c1ccc(C)cc1)C(=O)C(=O)c1[nH]cc(C(=O)OCc3ccccc3)c1-2,x,-6,x,x,x,-4,x
CCOc1cccc2sc(N(CCCN(C)C)C(=O)c3ccc(S(=O)(=O)N4CCc5ccccc5C4)cc3)nc12,x,4,27,35*,x,12,14
CCOc1ccc(C(=O)Nc2cc(-c3nc4ccccc4[nH]3)ccc2Cl)cc1[N+](=O)[O-],79*,-7,1,35*,0,4,535*
Cc1nc2sc(C(=O)Nc3ccccc3)c(N)c2c(C)c1[N+](=O)[O-],24,-13,39,91*,-3,-8,19
Brc1ccc2nc(-c3ccco3)c(CC3CCCCC3)n2c1,x,x,x,x,x,0,x
O=[N+]([O-])c1ccccc1NC(=S)N/N=C/c1ccc(O)c(O)c1,22,1,21,37*,-2,-8,23
CCOc1cc2c3c(c1)C(C)=CC(C)(C)N3C(=O)C2=O,-17,-11,0,41*,-1,11,32*
OCCCn1c(C2CCCN2c2nc(-c3ccc(F)cc3)cs2)nc2cc(Cl)c(N3CCCCC3)cc21 (configuration not stated),x,3,0,100*,x,-7,48*
Cc1cc(NC(=O)c2cc(-c3ccncc3)nc3ccccc23)ccc1Br,x,-5,2,66*,x,10,44*
C/C(=N/NC(=O)Nc1ccccc1)c1ccc(C)cc1,62,-8,4,1,-10,-10,x
CCOc1ccc(-n2c(SCC(=O)Nc3nccs3)nc3c(c2=O)SCC3)cc1,7,1,12,75*,6,-9,9
Cn1c(=O)[nH]c(=O)c2c1nc(N1CCc3ccccc3C1)n2CCSc1nc2ccccc2s1,-31,8,32,34*,-4,-11,4
